Test results from ChEMBL document CHEMBL1275375, “Properties and synthesis of 2-{2-fluoro (or bromo)-4-[(2-oxocyclopentyl)methyl]phenyl}propanoic acid: nonsteroidal anti-inflammatory drugs with low membrane permeabilizing and gastric lesion-producing activities” (J Med Chem, 2010).
The source made the active and inactive calls. The calls are words filed in the database; no cut-off is given here.

How the values were obtained:
[1] = target: T1, Prostaglandin G/H synthase 2 (Homo sapiens, UniProt P35354); assay: Inhibition of COX2 in human whole blood assessed as PGE2 biosynthesis after 24 hrs by EIA; assay type: tissue-based
T1 sequence (P35354 whole entry): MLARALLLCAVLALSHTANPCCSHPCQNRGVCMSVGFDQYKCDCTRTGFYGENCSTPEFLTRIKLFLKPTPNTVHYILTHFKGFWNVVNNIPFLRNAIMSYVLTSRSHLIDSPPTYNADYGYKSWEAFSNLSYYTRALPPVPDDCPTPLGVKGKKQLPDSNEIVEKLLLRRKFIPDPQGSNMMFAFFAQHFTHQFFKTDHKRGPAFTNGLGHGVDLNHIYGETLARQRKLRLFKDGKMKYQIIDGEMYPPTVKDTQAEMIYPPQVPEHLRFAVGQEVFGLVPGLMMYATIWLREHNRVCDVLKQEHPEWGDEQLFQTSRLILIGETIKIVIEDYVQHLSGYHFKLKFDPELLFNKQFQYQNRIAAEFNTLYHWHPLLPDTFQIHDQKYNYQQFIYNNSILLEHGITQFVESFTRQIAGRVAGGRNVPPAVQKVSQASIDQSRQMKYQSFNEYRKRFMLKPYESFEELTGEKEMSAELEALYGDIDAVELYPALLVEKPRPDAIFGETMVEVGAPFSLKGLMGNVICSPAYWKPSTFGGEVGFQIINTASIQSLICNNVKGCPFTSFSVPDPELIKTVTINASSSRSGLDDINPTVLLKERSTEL

Homo sapiens = species: Homo sapiens; assay: Selectivity ratio of IC50 for human COX1-derived TXB2 biosynthesis to IC50 for human COX2-derived PGE2 biosynthesis
Summary of the method: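 Human whole blood assay of COX-1- and COX-2-derived PG biosynthesis. IC50 taken from a four-parameter logistic fit of dose-response curves. Ratio is COX-1 IC50 / COX-2 IC50. Mean ± SEM, n = 3.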

[2] = target: Prostaglandin G/H synthase 1 (Homo sapiens, UniProt P23219); assay: Inhibition of COX1 in human whole blood assessed as TXB2 biosynthesis after 24 hrs by EIA; assay type: tissue-based
Sequence of Prostaglandin G/H synthase 1 (P23219 whole entry): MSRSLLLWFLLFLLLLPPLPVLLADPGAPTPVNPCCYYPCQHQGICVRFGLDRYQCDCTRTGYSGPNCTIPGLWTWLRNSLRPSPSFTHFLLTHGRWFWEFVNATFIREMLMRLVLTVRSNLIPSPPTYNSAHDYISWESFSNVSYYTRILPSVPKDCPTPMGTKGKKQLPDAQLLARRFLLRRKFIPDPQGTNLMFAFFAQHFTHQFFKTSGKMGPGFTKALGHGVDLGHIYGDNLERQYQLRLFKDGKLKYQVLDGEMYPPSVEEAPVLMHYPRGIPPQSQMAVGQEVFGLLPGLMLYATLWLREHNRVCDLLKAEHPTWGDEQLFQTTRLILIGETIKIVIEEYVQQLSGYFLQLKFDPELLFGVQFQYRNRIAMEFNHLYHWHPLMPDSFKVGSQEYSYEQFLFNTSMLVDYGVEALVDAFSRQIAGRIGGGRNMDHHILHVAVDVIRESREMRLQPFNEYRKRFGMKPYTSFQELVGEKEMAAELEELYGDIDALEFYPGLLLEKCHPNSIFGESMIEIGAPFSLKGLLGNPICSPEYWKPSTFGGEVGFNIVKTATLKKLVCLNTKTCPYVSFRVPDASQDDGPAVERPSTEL
Summary of the method: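 IC50 taken from a four-parameter logistic fit of dose-response curves. Ratio is COX-1 IC50 / COX-2 IC50. Mean ± SEM, n = 3.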

Rattus norvegicus [3] = assay: Antiinflammatory activity in rat assessed as inhibition of carrageenan-induced paw edema at 13 mg/kg, po administered 1 hr before carrageenan challenge measured after 3 to 6 hrs; assay type: functional, organism-based; design: dose 13 mg/kg
Summary of the method: (§1)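 Oral dosing of rats 1 h before intradermal injection of 1% carrageenan into the left hindpaw. Paw edema measured 3 h and 6 h after carrageenan. Mean ± SEM, n = 3-4, compared with vehicle.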

[4] = Membrane permeabilization activity in calcein-loaded liposome assessed as calcein release at […] by fluorescence assay; assay type: physicochemical; conditions: artificial membrane
Summary of the method: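 Calcein-loaded liposomes exposed to compound; release of self-quenched calcein into the medium read as a rise in fluorescence. Triton X-100 (10 μM) defined 100% permeabilization. Mean ± SEM, n = 3.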

Rattus norvegicus [5] = assay: Toxicity in Wistar rat assessed as gastric lesion at 52 to 65 mg/kg, po; assay type: organism-based, Stomach; design: dose 52-65 mg/kg, route oral; conditions: in vivo
Summary of the method: (§2)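 Rats dosed orally (low or high dose); stomachs removed 8 h after dosing and scored for hemorrhagic damage to give a lesion index. Mean ± SEM, n = 3.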

Rattus norvegicus [6] = assay: Antiinflammatory activity against Wistar rat assessed as decrease in gastric level of PGE2 at 52 to 65 mg/kg, po; assay type: functional, organism-based; conditions: Stomach
Summary of the method: (§3)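 Rats dosed orally (low or high dose); stomachs removed 8 h later and gastric PGE₂ level measured by EIA. Mean ± SEM, n = 3, compared with vehicle.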

Rattus norvegicus [7] = assay: Antiinflammatory activity against Wistar rat assessed as decrease in gastric level of PGE2 at 43 to 53 mg/kg, po; assay type: functional, organism-based; conditions: Stomach; summary of the method: as §3
Rattus norvegicus [8] = assay: Toxicity in Wistar rat assessed as gastric lesion at 43 to 53 mg/kg, po; assay type: organism-based, Stomach; design: dose 43-53 mg/kg, route oral; conditions: in vivo; summary of the method: as §2
Rattus norvegicus [9] = assay: Antiinflammatory activity in rat assessed as inhibition of carrageenan-induced paw edema at 11 mg/kg, po administered 1 hr before carrageenan challenge measured after 3 to 6 hrs; assay type: functional, organism-based; design: dose 11 mg/kg; summary of the method: as §1
Rattus norvegicus [10] = assay: Antiinflammatory activity against Wistar rat assessed as decrease in gastric level of PGE2 at 40 to 50 mg/kg, po; assay type: functional, organism-based; conditions: Stomach; summary of the method: as §3
Rattus norvegicus [11] = assay: Antiinflammatory activity in rat assessed as inhibition of carrageenan-induced paw edema at 10 mg/kg, po administered 1 hr before carrageenan challenge measured after 3 to 6 hrs; assay type: functional, organism-based; design: dose 10 mg/kg; summary of the method: as §1
Rattus norvegicus [12] = assay: Toxicity in Wistar rat assessed as gastric lesion at 40 to 50 mg/kg, po; assay type: organism-based, Stomach; design: dose 40-50 mg/kg, route oral; conditions: in vivo; summary of the method: as §2

Structure (SMILES) | IC50 [1] | Ratio IC50 (Homo sapiens) | IC50 [2] | Activity (Rattus norvegicus [3]) | Activity [4] | Activity (Rattus norvegicus [5]) | Activity (Rattus norvegicus [6]) | Activity (Rattus norvegicus [7]) | Activity (Rattus norvegicus [8]) | Activity (Rattus norvegicus [9]) | Activity (Rattus norvegicus [10]) | Activity (Rattus norvegicus [11]) | Activity (Rattus norvegicus [12])
CC(C(=O)O)c1ccc(C[C@@H]2CCC[C@@H]2O)cc1F (relative stereo) | 48 µM | 0.2 | 7.7 µM | – | – | – | – | – | – | – | – | – | –
CC(C(=O)O)c1ccc(C[C@@H]2CCC[C@@H]2O)cc1Br (relative stereo) | 34 µM | 0.2 | 7.2 µM | – | – | – | – | – | – | – | – | – | –
CC(C(=O)O)c1ccc(C[C@H]2CCC[C@@H]2O)cc1F (relative stereo) | 3.1 µM | 0.4 | 0.6 µM | – | – | – | – | – | – | – | – | – | –
CC(C(=O)O)c1ccc(C[C@H]2CCC[C@@H]2O)cc1Br (relative stereo) | 8.5 µM | 0.3 | 2.2 µM | – | – | – | – | – | – | – | – | – | –
CC(C(=O)[O-])c1ccc(CC2CCCC2=O)cc1Br.[Na+] (stereo not drawn) [BROMOLOXOPROFEN] | 65.3 µM | 0.5 | 30.3 µM | Active | Not Active | Toxic | Active | – | – | – | – | – | –
CC(C(=O)[O-])c1ccc(CC2CCCC2=O)cc1F.[Na+] (stereo not drawn) [FLUORO LOXOPROFEN] | 14.3 µM | 2.5 | 24.2 µM | – | Not Active | – | – | Active | Toxic | Active | – | – | –
CC(C(=O)[O-])c1ccc(CC2CCCC2=O)cc1.[Na+] (stereo not drawn) [LOXOPROFEN SODIUM] | 10.1 µM | 2.5 | 23.5 µM | – | Active | – | – | – | – | – | Active | Active | Toxic
